≈ marks a conversion by molar mass, not a printed value.
Experiments:
[1] = tested on: Mycobacterium tuberculosis; test: Antituberculosis activity against INH resistant Mycobacterium tuberculosis H37Rv; assay type: functional
Summary of the method: (§1)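 Agar dilution on 7H11 plates with drug-susceptible and drug-resistant M. tuberculosis H37Rv strains grown in Middlebrook 7H9 broth. Frozen stocks (-80 °C) diluted to about 10⁶ CFU/mL and spotted with a multipoint inoculator onto drug-containing plates. Drugs dissolved in DMSO and serially diluted 2-fold in DMSO. Read-out: MIC.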

[2] = tested on: Mycobacterium tuberculosis; test: Antituberculosis activity against rifampicin resistant Mycobacterium tuberculosis H37Rv; assay type: functional; summary of the method: as §1

COc1ccc(OC[C@@]2(C)Cn3cc([N+](=O)[O-])nc3O2)cc1 showed an MIC [1] of 0.1 µg/mL (≈ 0.328 µM) and an MIC [2] of 0.05 µg/mL (≈ 0.164 µM).
In the case of C[C@]1(COc2ccc(N3CCC(Oc4ccccc4OC(F)(F)F)CC3)cc2)Cn2cc([N+](=O)[O-])nc2O1, the MIC [1] is reported as 0.39 µg/mL (≈ 0.73 µM) and the MIC [2] is reported as 0.2 µg/mL (≈ 0.374 µM).
Compound Cc1ccc(OC[C@@]2(C)Cn3cc([N+](=O)[O-])nc3O2)cc1 has an MIC [1] of 0.024 µg/mL (≈ 0.083 µM) and an MIC [2] of 0.012 µg/mL (≈ 0.0415 µM).
Work on C[C@]1(COc2ccc(N3CCC(Oc4ccc(C(F)(F)F)cc4)CC3)cc2)Cn2cc([N+](=O)[O-])nc2O1 yielded an MIC [1] of 0.012 µg/mL (≈ 0.0231 µM) and an MIC [2] of 0.006 µg/mL (≈ 0.0116 µM).
C[C@]1(COc2ccc(N3CCC(Oc4ccc(F)cc4)CC3)cc2)Cn2cc([N+](=O)[O-])nc2O1 was tested, and the MIC [1] was 0.39 µg/mL (≈ 0.832 µM) and the MIC [2] was 0.2 µg/mL (≈ 0.427 µM).
In the case of C[C@]1(COc2ccc(OC(F)(F)F)cc2)Cn2cc([N+](=O)[O-])nc2O1, the MIC [1] is reported as 0.39 µg/mL (≈ 1.09 µM) and the MIC [2] is reported as 0.2 µg/mL (≈ 0.557 µM).
C[C@]1(COc2ccc(N3CCOCC3)cc2)Cn2cc([N+](=O)[O-])nc2O1 showed an MIC [1] of 0.78 µg/mL (≈ 2.16 µM) and an MIC [2] of 0.39 µg/mL (≈ 1.08 µM).
In the case of C[C@]1(COc2ccc(N3CCCCC3)cc2)Cn2cc([N+](=O)[O-])nc2O1, the MIC [1] is reported as 0.39 µg/mL (≈ 1.09 µM) and the MIC [2] is reported as 0.39 µg/mL (≈ 1.09 µM).
Compound C[C@]1(COc2ccc(N3CCC(Oc4ccc(Cl)cc4)CC3)cc2)Cn2cc([N+](=O)[O-])nc2O1 has an MIC [1] of 0.05 µg/mL (≈ 0.103 µM) and an MIC [2] of 0.024 µg/mL (≈ 0.0495 µM).
With C[C@]1(COc2ccc(N3CCC(Oc4cccc(OC(F)(F)F)c4)CC3)cc2)Cn2cc([N+](=O)[O-])nc2O1 the MIC [1] was 0.024 µg/mL (≈ 0.0449 µM) and the MIC [2] was 0.024 µg/mL (≈ 0.0449 µM).
In the case of C[C@]1(COc2ccc(N3CC[S+]([O-])CC3)cc2)Cn2cc([N+](=O)[O-])nc2O1, the MIC [1] is reported as 6.25 µg/mL (≈ 15.9 µM) and the MIC [2] is reported as 6.25 µg/mL (≈ 15.9 µM).
With C[C@]1(COc2ccc(N3CCC(Oc4ccccc4)CC3)cc2)Cn2cc([N+](=O)[O-])nc2O1 the MIC [1] was 0.39 µg/mL (≈ 0.866 µM) and the MIC [2] was 0.2 µg/mL (≈ 0.444 µM).
Compound C[C@]1(COc2ccc(C(F)(F)F)cc2)Cn2cc([N+](=O)[O-])nc2O1 has an MIC [1] of 0.2 µg/mL (≈ 0.583 µM) and an MIC [2] of 0.1 µg/mL (≈ 0.291 µM).
Compound C[C@]1(COc2ccc(N3CCC(Oc4ccc(OC(F)(F)F)cc4)CC3)cc2)Cn2cc([N+](=O)[O-])nc2O1 [DELAMANID] has an MIC [1] of 0.006 µg/mL (≈ 0.0112 µM) and an MIC [2] of 0.006 µg/mL (≈ 0.0112 µM).
Compound COc1ccc(OC2CCN(c3ccc(OC[C@@]4(C)Cn5cc([N+](=O)[O-])nc5O4)cc3)CC2)cc1 has an MIC [1] of 0.39 µg/mL (≈ 0.812 µM) and an MIC [2] of 0.2 µg/mL (≈ 0.416 µM).
In the case of C[C@]1(COc2ccc(N3CCSCC3)cc2)Cn2cc([N+](=O)[O-])nc2O1, the MIC [1] is reported as 0.39 µg/mL (≈ 1.04 µM) and the MIC [2] is reported as 0.2 µg/mL (≈ 0.531 µM).
C[C@]1(COc2ccc(Cl)cc2)Cn2cc([N+](=O)[O-])nc2O1 showed an MIC [1] of 0.012 µg/mL (≈ 0.0387 µM) and an MIC [2] of 0.006 µg/mL (≈ 0.0194 µM).
C[C@]1(COc2ccccc2)Cn2cc([N+](=O)[O-])nc2O1 showed an MIC [1] of 0.05 µg/mL (≈ 0.182 µM) and an MIC [2] of 0.05 µg/mL (≈ 0.182 µM).
Work on Cc1ccc(OC2CCN(c3ccc(OC[C@@]4(C)Cn5cc([N+](=O)[O-])nc5O4)cc3)CC2)cc1 yielded an MIC [1] of 0.39 µg/mL (≈ 0.84 µM) and an MIC [2] of 0.39 µg/mL (≈ 0.84 µM).

Source: ChEMBL document CHEMBL1138853, “Synthesis and antituberculosis activity of a novel series of optically active 6-nitro-2,3-dihydroimidazo[2,1-b]oxazoles” (2006)
